Test results reported in ChEMBL document CHEMBL4007509, “Structural Optimizations of Thieno[3,2-b]pyrrole Derivatives for the Development of Metabolically Stable Inhibitors of Chikungunya Virus” (J Med Chem, 2017).

Tests used:
[1] = tested on: Chikungunya virus; assay: Antiviral activity against full length Gaussia princeps Gluc-tagged Chikungunya virus IMT infected in HEK293T cells assessed as reduction in virus infection after 24 hrs by Gaussia luciferase reporter gene assay; type: functional, cell-based; conditions: HEK-293T
[2] = tested on: Chikungunya virus; assay: Antiviral activity against wild type Chikungunya virus IMT infected in HEK293T cells assessed as reduction in virus infection after 24 hrs by FITC immunofluorescence-based single cell quantification high content screening assay; type: functional; conditions: HEK-293T
[3] = Selectivity index, ratio of CC50 for HEK293T cells to EC50 for full length Gaussia princeps Gluc-tagged Chikungunya virus IMT; type: toxicity; conditions: human, read-out: Ratio CC50/EC50
[4] = Cytotoxicity against HEK293T cells assessed as reduction in cell viability after 24 hrs by CellTiter-Glo luminescent assay; type: cell-based, HEK-293T; conditions: human
Summary of the method: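 HEK 293T cell viability was measured by CellTiter-Glo luminescence after 24 h exposure to serial dilutions. Data were normalized to untreated cells (100%) and reagent background (0%). CC50, the concentration reducing viability by 50%, came from a five-parameter asymmetric fit.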

[5] = Half life in human liver microsomes; type: ADME, microsome
Summary of the method: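 Compounds were incubated with human liver microsomes. Half-life = ln(2)/slope, where the slope is ln(% detected) plotted against time, using the mean of at least 3 independent experiments.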

[6] = Plasma concentration in C57BL/6 mouse at 10 mg/kg, po administered as single dose measured within 1 hr post dose by HPLC-MS/MS analysis; type: ADME, organism-based
Summary of the method: (§1)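 Male C57BL/6 mice received a single 3 mg/kg iv or 10 mg/kg po dose in 5% DMSO/70% PEG400/25% water. Plasma was sampled at set times over 24 h and analysed by HPLC-MS/MS, with a quantification limit of 0.5 ng/mL. Values are mean ± SD of three mice.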

[7] = Oral bioavailability in C57BL/6 mouse at 10 mg/kg; type: ADME, organism-based; conditions: in vivo
Summary of the method: (§2)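 Male C57BL/6 mice received a single 3 mg/kg iv or 10 mg/kg po dose of a solution in 5% DMSO, 70% PEG400 and 25% water. Results are terminal half-life (h), plasma clearance (mL min−1 kg−1), Vss (L/kg), Tmax (h), Cmax (ng/mL) and oral bioavailability. Values are mean ± SD of three mice.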

[8] = Plasma clearance in C57BL/6 mouse at 3 mg/kg, iv; type: ADME, organism-based; summary of the method: as §2
[9] = tested on: Liver; assay: Intrinsic clearance in human liver microsomes; type: ADME, microsome
Summary of the method: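 Intrinsic clearance was measured in human liver microsome incubation and expressed in μL min−1 mg−1 microsomal protein.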

[10] = Cmax in C57BL/6 mouse at 10 mg/kg, po; type: ADME, organism-based; design: dose 10 mg/kg, route oral; conditions: in vivo; summary of the method: as §2
[11] = Tmax in C57BL/6 mouse at 10 mg/kg, po; type: ADME, organism-based; conditions: in vivo; summary of the method: as §2
[12] = Plasma concentration in C57BL/6 mouse at 10 mg/kg, po administered as single dose measured at 24 hrs by HPLC-MS/MS analysis; type: ADME, organism-based; summary of the method: as §1
[13] = Volume of distribution in steady state in C57BL/6 mouse at 3 mg/kg, iv; type: ADME, organism-based; conditions: in vivo, read-out: Vdss; summary of the method: as §2
[14] = Terminal half life in C57BL/6 mouse at 3 mg/kg, iv; type: ADME, organism-based; conditions: in vivo, read-out: beta t1/2 (converted); summary of the method: as §2
[15] = tested on: Chikungunya virus; assay: Antiviral activity against Chikungunya virus IMT infected in HEK 293T cells assessed as reduction in viral load measured up to 24 hrs by qRT-PCR analysis relative to control; type: functional, cell-based
[16] = Terminal half life in C57BL/6 mouse at 10 mg/kg, po; type: ADME, organism-based; conditions: in vivo, read-out: beta t1/2 (converted); summary of the method: as §2
[17] = Plasma concentration in C57BL/6 mouse at 3 mg/kg, iv administered as single dose measured at 24 hrs by HPLC-MS/MS analysis; type: ADME, organism-based; summary of the method: as §1
[18] = tested on: Chikungunya virus; assay: Antiviral activity against Chikungunya virus IMT infected in HEK 293T cells assessed as reduction in viral load at 25 uM measured up to 24 hrs by qRT-PCR analysis relative to control; type: functional
[19] = tested on: Chikungunya virus; assay: Antiviral activity against Chikungunya virus IMT infected in HEK 293T cells assessed as reduction in viral load at 5 uM measured up to 24 hrs by qRT-PCR analysis relative to control; type: functional
[20] = tested on: Chikungunya virus; assay: Antiviral activity against Chikungunya virus IMT infected in HEK 293T cells assessed as reduction in viral load at 10 uM measured up to 24 hrs by qRT-PCR analysis relative to control; type: functional
[21] = Plasma concentration in C57BL/6 mouse at 3 mg/kg, iv administered as single dose measured within 1 hr post dose by HPLC-MS/MS analysis; type: ADME, organism-based; summary of the method: as §1
[22] = tested on: Chikungunya virus; assay: Antiviral activity against Chikungunya virus IMT infected in HEK 293T cells assessed as reduction in viral load measured up to 24 hrs by qRT-PCR analysis; type: functional, cell-based
[23] = Cytotoxicity against human BJ cells assessed as reduction in cell viability after 24 hrs by CellTiter-Glo luminescent assay; type: cell-based
Summary of the method: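 BJ human fibroblast viability was measured by CellTiter-Glo luminescence after 24 h exposure to serial dilutions. Data were normalized to untreated cells (100%) and reagent background (0%). CC50 came from a five-parameter asymmetric fit.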

[24] = tested on: Chikungunya virus; assay: Antiviral activity against full length gluc-tagged Chikungunya virus 2008 Singapore SGP11 infected in HEK293T cells assessed as reduction in virus infection after 24 hrs by gaussia luciferase reporter gene assay; type: functional, cell-based; conditions: 2008 Singapore SGP11, HEK-293T
[25] = tested on: Chikungunya virus; assay: Antiviral activity against full length gluc-tagged Chikungunya virus 2013 Caribbean CNR20235 infected in HEK293T cells assessed as reduction in virus infection after 24 hrs by gaussia luciferase reporter gene assay; type: functional, cell-based; conditions: 2013 Caribbean CNR20235, HEK-293T
[26] = tested on: Chikungunya virus; assay: Antiviral activity against full length gluc-tagged Chikungunya virus IMT infected in human BJ cells assessed as reduction in virus infection after 24 hrs by gaussia luciferase reporter gene assay; type: functional, cell-based

SMILES	EC50 [1]	EC50 [2]	selectivity ratio [3]	CC50 at 24 h [4]	half-life [5]	other results
CCCNC(=O)C1CCN(C(=O)c2cc3ncsc3n2Cc2ccc(OC)cc2)CC1	9.39 µM	14 µM	4.5	42.7 µM	32.6 min	–
[2H]C([2H])(c1ccc(OC)cc1)n1c(C(=O)N2CCC(C(=O)NCCC)CC2)cc2sc(Br)cc21	2.03 µM	2.06 µM	> 49	> 100 µM	3.53 min	–
CCCNC(=O)C1CCN(C(=O)c2cc3oc(Br)cc3n2Cc2ccc(OC)cc2)CC1	1.93 µM	1.86 µM	11	21.9 µM	9.5 min	–
CCCNC(=O)C1CC12CCN(C(=O)c1cc3sc(Br)nc3n1Cc1ccc(OC)cc1)CC2 (configuration not stated)	8.21 µM	> 25 µM	9.9	81.3 µM	4.97 min	–
CCCNC(=O)[C@@H]1C[C@H]2CCC[C@@H](C1)[C@@H]2NC(=O)c1cc2sc(Br)nc2n1Cc1ccc(OC)cc1	7.23 µM	12.6 µM	> 14	> 100 µM	52 min	concentration at 1 h [6]: 17 µM; bioavailability [7]: 39.1%; clearance [8]: 5.68 mL/min/kg; CLH [9]: 26.7 µL/min; Cmax [10]: 6700 ng/mL; Tmax [11]: 20 min; concentration at 24 h [12]: < 0.5 ng/mL; Vd [13]: 0.337 L/kg; half-life [14]: 65.4 min; Activity [15]: Dose-dependent effect; half-life [16]: 83.4 min; concentration at 24 h [17]: < 0.5 ng/mL; fold change (FC) [18]: <=5; fold change (FC) [19]: <=5; fold change (FC) [20]: <=5; concentration at 1 h [21]: 17 µM; inhibition [22]: Dose-dependent effect
NC(=O)c1ncn([C@@H]2O[C@H](CO)[C@@H](O)[C@H]2O)n1 [RIBAVIRIN]	16.2 µM	–	–	> 100 µM	–	CC50 at 24 h [23]: > 100 µM; EC50 [24]: 1.89 µM; EC50 [25]: 1.97 µM; EC50 [26]: 9.71 µM
CCCNC(=O)C1CCN(C(=O)c2cc3sc(-c4ccccc4)nc3n2Cc2ccc(OC)cc2)CC1	3.02 µM	5.63 µM	7.6	22.9 µM	40.8 min	–
[2H]C([2H])([2H])C([2H])(NC(=O)C1CCN(C(=O)c2cc3sc(Br)cc3n2Cc2ccc(OC)cc2)CC1)C([2H])([2H])[2H]	1.55 µM	1.63 µM	> 65	> 100 µM	5.33 min	–
[2H]C([2H])(c1ccc(OC)cc1)n1c(C(=O)N2CCC(C(=O)NC([2H])(C([2H])([2H])[2H])C([2H])([2H])[2H])CC2)cc2sc(Br)cc21	1.72 µM	2 µM	> 58	> 100 µM	3.8 min	–
CCCNC(=O)C1CCN(C(=O)c2cc3occc3n2Cc2ccc(OC)cc2)CC1	6 µM	5.24 µM	6.2	37.2 µM	2.74 min	–
CCCNC(=O)[C@H]1[C@@H]2CCC[C@H]1CN(C(=O)c1cc3sc(-c4ccccc4)nc3n1Cc1ccc(OC)cc1)C2	9.64 µM	12.5 µM	> 10	> 100 µM	35.1 min	–
CCCNC(=O)C1CCN(C(=O)c2cc3nc(Br)sc3n2Cc2ccc(OC)cc2)CC1	2.22 µM	3.87 µM	21	46.8 µM	22.1 min	–
CCCNC(=O)C1CCN(C(=O)c2cc3ccsc3n2Cc2ccc(OC)cc2)CC1	8.86 µM	6.5 µM	2.6	23.4 µM	4.08 min	–
CCCNC(=O)C1CCN(C(=O)c2cc3scnc3n2Cc2ccc(OC)cc2)CC1	4.56 µM	4.72 µM	4.2	19.1 µM	27.7 min	–
CCCNC(=O)C1CC12CCN(C(=O)c1cc3sc(Br)cc3n1Cc1ccc(OC)cc1)CC2 (configuration not stated)	9.35 µM	15.7 µM	> 11	> 100 µM	5.83 min	–
CCCNC(=O)[C@H]1[C@@H]2CCC[C@H]1CN(C(=O)c1cc3sc(Br)cc3n1Cc1ccc(OC)cc1)C2	6.98 µM	14.8 µM	> 14	> 100 µM	3.62 min	–
CCCNC(=O)[C@@H]1C[C@H]2CCC[C@@H](C1)[C@@H]2NC(=O)c1cc2sc(-c3ccccc3)nc2n1Cc1ccc(OC)cc1	5.32 µM	> 25 µM	> 19	> 100 µM	27.2 min	–
COc1ccc(Cn2c(C(=O)N3CCC(C(=O)NC(C)C)CC3)cc3sc(Br)cc32)cc1	1.95 µM	2.47 µM	> 51	> 100 µM	3.76 min	–
CCCNC(=O)C1CC12CCN(C(=O)c1cc3sc(-c4ccccc4)nc3n1Cc1ccc(OC)cc1)CC2 (configuration not stated)	7.7 µM	14.1 µM	> 13	> 100 µM	41.8 min	–
CCCNC(=O)C1CCN(C(=O)c2cc3sc(Br)nc3n2Cc2ccc(OC)cc2)CC1	1.06 µM	2.96 µM	35	36.7 µM	2.99 min	–
CCCNC(=O)C1CCN(C(=O)c2cc3ccccc3n2Cc2ccc(OC)cc2)CC1	7.86 µM	8.26 µM	3.3	26 µM	2.66 min	–
CCCNC(=O)[C@@H]1C[C@H]2CCC[C@@H](C1)[C@@H]2NC(=O)c1cc2sc(Br)cc2n1Cc1ccc(OC)cc1	14 µM	–	> 7.1	> 100 µM	45.1 min	–
